Screening data as filed in PubChem BioAssay.
Hits are enriched below; roughly 3.5% of the tested compounds scored in any of these assays.
ABCB1 block: ABCB1 efflux pump inhibitors, primary screen, cell-based, multiplex, flow cytometry, ABCG2 counter-screen; ATP-dependent translocase ABCB1 (Homo sapiens), P08183; CCRF-Adr cells, JC-1 efflux; inhibition, % at 6.6 µM; 190,000 tested, 0.067% active; AID 1326, 2008; in the data active = inhibition above about 40%;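 also: higher value means more JC-1 retained so stronger ABCB1 efflux block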
MEKK2 WT-MEK5: modulators of MEK5 binding to wildtype MEKK2, primary screen, biochemical, multiplex bead flow cytometry, Alexa488-MEK5; binding response (% of control), % at 10 µM; Mitogen-activated protein kinase kinase kinase 2 (Homo sapiens), Q9Y2U5; Alexa488-MEK5 binding to MEKK2 WT; actives lie on both sides; 290,000 tested, 1.1% active; in the data active = binding response below about 67% or above about 130%
MEKK3 PB1 HTS: modulators of MEKK3-MEK5 PB1 binding, primary screen, biochemical, wildtype MEKK3, multiplex bead flow cytometry, Alexa488-MEK5; Mitogen-activated protein kinase kinase kinase 3 (Homo sapiens), Q99759; bead-based flow cytometry, Alexa488-MEK5 binding to MEKK3; actives lie on both sides; 0 = blocked by unlabeled MEK5, 100 = vehicle; binding response (% of control), % at 10 µM; 290,000 tested, 1.4% active; AID 1529, 2009;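 active = binding response more than 3 SD above or below the average of its plate-row segment, actives on both sides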;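 also: Alexa488 bead fluorescence after subtracting the streptavidin-only scavenger bead signal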
MEKK2mut PB1 HTS: MEK5 binding signal on mutant MEKK2 PB1, primary screen, biochemical, multiplex bead flow cytometry, Alexa488-MEK5. percent response, % at 10 µM. 290,000 tested, 0.35% active. Alexa488-MEK5 binding to MEKK2 mutant; in the data active = percent response above about 24%, passing the limit was not always enough
ABCG2 inh: ABCG2 efflux pump inhibitors, primary screen, multiplex with ABCB1, IgMXP3 cells, flow cytometry | Broad substrate specificity ATP-binding cassette transporter ABCG2 (Homo sapiens), Q9UNQ0 | JC-1 efflux | inhibition, % at 6.6 µM | 190,000 tested, 0.1% active;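 active = inhibition above 80%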
Target sequence (Q9UNQ0 whole entry, looked up): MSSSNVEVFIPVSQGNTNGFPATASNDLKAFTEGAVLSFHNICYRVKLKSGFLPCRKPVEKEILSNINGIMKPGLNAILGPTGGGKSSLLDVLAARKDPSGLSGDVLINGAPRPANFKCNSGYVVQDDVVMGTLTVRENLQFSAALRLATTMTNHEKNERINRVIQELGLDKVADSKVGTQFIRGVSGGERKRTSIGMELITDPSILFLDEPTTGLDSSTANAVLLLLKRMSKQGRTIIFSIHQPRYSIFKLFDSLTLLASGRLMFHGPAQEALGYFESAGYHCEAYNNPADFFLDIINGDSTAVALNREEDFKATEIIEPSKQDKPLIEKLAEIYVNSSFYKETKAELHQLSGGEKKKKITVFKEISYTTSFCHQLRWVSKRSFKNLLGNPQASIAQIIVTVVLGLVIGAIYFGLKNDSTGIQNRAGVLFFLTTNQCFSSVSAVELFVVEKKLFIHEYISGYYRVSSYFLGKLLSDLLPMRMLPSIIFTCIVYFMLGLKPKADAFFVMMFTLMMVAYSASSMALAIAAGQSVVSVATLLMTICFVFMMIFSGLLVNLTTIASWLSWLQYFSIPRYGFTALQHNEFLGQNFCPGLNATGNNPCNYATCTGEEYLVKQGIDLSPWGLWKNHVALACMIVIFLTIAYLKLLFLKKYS
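Test system: IgMXP3 (ABCG2) plus far-red-tagged CCRF-Adr (ABCB1) cells / Amount: 3 million cells/mL in well / Reagent: JC-1 transporter substrate / Timing: 10 min compound exposure, 25 °C / Signal: flow cytometry, 530 nm JC-1 signal / Read-out: percent efflux inhibition, scaled nicardipine 100% to DMSO 0% / Benchmarks: nicardipine as high control, DMSO as low control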
WT yeast gro inh: growth inhibition of WT strain, primary screen, mitochondrial fusion inhibitor project, WT and mutant strains, chemical genetic | mitochondrial fusion phenotypic screen | inhibition, % at 10 µM | 190,000 tested, 2.1% active; in the data active = inhibition above about 58%; tested in S. cerevisiae
MEKK2wt confirm: modulators of MEK5 binding to wildtype MEKK2, confirmation, biochemical, single concentration, multiplex bead flow cytometry. AID 1892, 2009. Alexa488-MEK5 binding to MEKK2 WT; actives lie on both sides. 5,900 tested, 2.4% active. shares compounds with MEKK3 PB1 HTS. binding response (% of control), % at 10 µM; in the data active = binding response below about 16% or above about 210%; inactive = in between
MEKK2mut confirm: mutant MEKK2 PB1-MEK5 binding signal retest – biochemical, single concentration, multiplex bead flow cytometry, confirmation; shares compounds with MEKK3 PB1 HTS; Alexa488-MEK5 binding to MEKK2 mutant; percent response, % at 10 µM; 5,900 tested, 2% active; AID 1893, 2009; in the data active = percent response mostly above about 71%, no sharp cut-off; inactive = mostly below about 38%;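 also: higher means compound restores mutant binding toward wildtype level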
MEKK3-MEK5 inh: MEKK3 wild-type PB1 binding to MEK5, inhibitors, confirmation, biochemical, bead multiplex flow cytometry, single concentration, wildtype | Alexa488-MEK5 binding to MEKK3; hits give low values | binding response (% of control), % at 10 µM | 5,900 tested, 1.8% active | shares compounds with MEKK3 PB1 HTS;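 active = binding response below 72% of control, or above a set upper limit, though filed actives all read lower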;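 also: lower values mean stronger disruption of MEK5 binding to MEKK3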
Large screens that a line does not name were inactive (follow-up assays come after a bar, where shown); [ ] = dose if it differs, or a comment.

Cc1ccccc1N(C(=O)Cn1nnc(-c2cccs2)n1)C(C(=O)NCCC(C)C)c1ccco1 (configuration not stated)	none
CO/N=C/NC(=O)c1c(OC)ccnc1Oc1ccccc1	none
C#CCOCCOCCOCCNc1nc(N2CCN(C(=O)[C@H](Cc3ccc(O)cc3)n3cc([C@@H](N)CC(C)C)nn3)CC2)nc(N2CCN(C(=O)[C@H](Cc3ccc(O)cc3)n3cc([C@@H](N)CC(C)C)nn3)CC2)n1	MEKK2 WT-MEK5 188, MEKK2mut PB1 HTS 69 | MEKK2wt confirm 227 | MEKK2mut confirm 95 | MEKK3-MEK5 inh inactive
O=C(CCCN1C(=O)C(c2ccccc2)Oc2cccnc21)Nc1ccccc1Cl (configuration not stated)	none (no result: ABCB1 block, ABCG2 inh, WT yeast gro inh)
CC(C)CNC(=O)C1Nc2ccc(C(F)(F)F)cc2C2C=CCC12 (configuration not stated)	none (no result: ABCB1 block, ABCG2 inh, WT yeast gro inh)
C#CCOCCOCCOCCNc1nc(N2CCN(C(=O)C(Cc3ccc(O)cc3)n3cc(C(N)C(C)CC)nn3)CC2)nc(N2CCN(C(=O)C(Cc3ccc(O)cc3)n3cc(C(N)C(C)CC)nn3)CC2)n1 (configuration not stated)	MEKK2 WT-MEK5 145 | MEKK2wt confirm inactive | MEKK2mut confirm inactive | MEKK3-MEK5 inh inactive
COc1ccc(CN2CCc3ccccc3C2)c(OC)c1OC	none
Cc1[nH]c2ccccc2c1/C=N/NC(=O)c1cccs1	MEKK2mut PB1 HTS 128 | MEKK2wt confirm inactive | MEKK2mut confirm inactive | MEKK3-MEK5 inh inactive
COc1cc(O)c(C(CCN2CCCC2)c2cc(OC)c(OC)c(OC)c2)c(OC)c1 (configuration not stated)	MEKK2 WT-MEK5 145.0 (no result: ABCB1 block, ABCG2 inh, WT yeast gro inh) | MEKK2wt confirm inactive | MEKK2mut confirm inactive | MEKK3-MEK5 inh inactive
CC(=O)N1CC(=O)N(Cc2ccccc2)/C(=C/c2ccccc2)C1=O	MEKK3 PB1 HTS 132 | MEKK2wt confirm inactive | MEKK2mut confirm inactive | MEKK3-MEK5 inh inactive
CCOC(=O)c1cc2c(ccn2C)n1CC(=O)N1CCN(c2ccc(F)cc2)CC1	none
COc1ccc(C(OC(=O)c2ccco2)C(=O)NC(C)(C)C)cc1 (configuration not stated)	MEKK3 PB1 HTS 139 | MEKK2wt confirm inactive | MEKK2mut confirm inactive | MEKK3-MEK5 inh inactive
CN1CCN(C2=Cc3cc(Cl)ccc3Sc3cc(F)ccc32)CC1	MEKK2 WT-MEK5 202, MEKK2mut PB1 HTS 53, WT yeast gro inh 95 | MEKK2wt confirm inactive | MEKK2mut confirm inactive | MEKK3-MEK5 inh inactive
